Screening data deposited in PubChem by Johns Hopkins Ion Channel Center.
MrgX1 antag: human MrgX1 receptor antagonism, primary screen; Q96LB2; B-score at 10 µM; 1.3% of 310,000 active; MRGX1-HEK293 calcium flux, Fluo-4, BAM8-22 antagonism; hits give low values; AID 588676;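 active means calcium-response B-score plate-corrected more than 3 library SD below zero, starting fluorescence within 5 deviations, no agonist response on first addition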;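 further: peak minus trough fluorescence over baseline after final BAM8-22 challenge near maximal dose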
Target sequence (Q96LB2 whole entry, looked up): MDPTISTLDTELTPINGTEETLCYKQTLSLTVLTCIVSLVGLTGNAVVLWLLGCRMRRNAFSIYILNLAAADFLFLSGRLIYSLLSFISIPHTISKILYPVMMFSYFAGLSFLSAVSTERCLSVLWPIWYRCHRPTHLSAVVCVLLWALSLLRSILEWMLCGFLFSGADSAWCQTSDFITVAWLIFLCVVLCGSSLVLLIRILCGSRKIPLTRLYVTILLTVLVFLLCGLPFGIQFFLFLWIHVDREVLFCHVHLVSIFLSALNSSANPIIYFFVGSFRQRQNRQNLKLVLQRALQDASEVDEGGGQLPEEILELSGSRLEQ
MrgX1 ag: activates human MrgX1 receptor signaling; B-score at 10 µM; MrgX1-HEK293 cells, Fluo-4 calcium fluorescence, agonist mode; hits give high values; Q96LB2; AID 588627; 0.44% of 310,000 active;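 active means calcium response B-score plate-corrected fluorescence ratio at least 3 library SD, with starting fluorescence B-score inside 5 SD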
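Material: MrgX1-expressing HEK293 cells; input: 15,000 cells per well; doses: test compound given as first of three sequential additions; schedule: overnight plating before 1 h dye loading; technique: Fluo-4 NW calcium-flux fluorescence, kinetic read; evaluation: baseline-normalised fluorescence change ratio, B-scored; control set: plate-wise positive and negative controls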
RGS4 pot: RGS4 potentiation or activation; 0.92% of 310,000 active; B-score at 10 µM; HEK293 M3R/inducible RGS4, carbachol calcium flux Fluo4; hits give low values; AID 463111;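 active means B-score of the integrated calcium signal more than 4 SD below the library mean, with starting fluorescence not abnormally high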;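 further: negative B-score means reduced calcium response which marks RGS4 activation or potentiation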
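test system = HEK293 cells with stable M3R and inducible RGS4 | schedule = recording 10 s baseline at 1 Hz, 100 s post-agonist | technique = Fluo4-AM (2 µM) calcium-flux fluorescence, kinetic read | measure = Agonist-evoked peak-minus-minimum fluorescence over baseline, integrated ratio, B score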
RGS4 inh: human RGS4 inhibition; HEK293 M3R/RGS4 inducible, Fluo-4 calcium flux; hits give high values; triggered by carbachol at its EC20; P49798; 0.45% of 310,000 active; B-score at 10 µM;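 active means B-score, a plate-corrected calcium signal, over three deviations above library mean, with baseline fluorescence within five deviations of library mean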;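 further: RGS4 expression induced by doxycycline in cells with stable M3 receptor; B-score is computed from the integrated fluorescence ratio over baseline after carbachol; higher B-score means a larger calcium signal and so more RGS4 inhibition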
Target sequence (P49798 whole entry, looked up): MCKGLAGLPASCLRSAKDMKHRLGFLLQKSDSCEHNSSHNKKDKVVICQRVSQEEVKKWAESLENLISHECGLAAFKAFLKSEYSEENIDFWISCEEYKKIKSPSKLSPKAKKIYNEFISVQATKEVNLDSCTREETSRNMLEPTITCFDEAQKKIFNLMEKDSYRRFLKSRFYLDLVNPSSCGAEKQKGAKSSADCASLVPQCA
MrgX1 PAM: human MrgX1 positive allosteric modulation, primary screen | Q96LB2 | MrgX1-HEK293, Fluo-4 calcium flux, FDSS; hits give high values | B-score at 10 µM | 0.63% of 310,000 active;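 active means plate-corrected calcium response at least 3 library SD above typical, normal starting fluorescence, not activating the receptor alone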;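 further: compound read alongside a low EC10 to EC30 dose of BAM8-22 agonist; peak minus trough fluorescence over baseline measured at the second addition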
MrgX1 antag conf: confirmation of human MrgX1 receptor antagonists; shares compounds with MrgX1 antag; MrgX1-HEK293, BAM8-22 calcium flux, Fluo-4; hits give low values; remaining BAM8-22 calcium response % of control (hits give low values), % at 10 µM; 19% of 2,300 active;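 active means remaining agonist calcium response no higher than 100% minus 3 SD of agonist-only control wells, with starting fluorescence near control levels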;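 further: agonist BAM8-22 given at a near maximal EC90 to ECmax level; peak minus minimum fluorescence divided by baseline after agonist addition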
HEK293 Ca flux: counter-screen for MrgX1 antagonists: effect in parental HEK293 cells. shares compounds with MrgX1 antag. Fluo-4 calcium fluorescence, FDSS. fluorescence ratio F(max-min)/F0 at 10 µM. 2% of 4,000 active. AID 624111;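 active means duplicate-averaged calcium fluorescence ratio at least three times the standard deviation of buffer wells, a nonspecific response in parental cells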
HEK293 Ca counter: MrgX1 allosteric activator counter-screen hit in parental HEK293 cells | parental HEK293 calcium flux, Fluo-4 fluorescence ratio; hits give high values | shares compounds with MrgX1 antag | 0.4% of 4,000 active | fluorescence ratio F(max-min)/F0 at 10 µM;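 active means calcium fluorescence ratio, averaged over duplicates, at least 3 SD of the buffer-well ratio, meaning a nonspecific response in receptor-free cells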;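 further: untransfected parental HEK293 lacking MrgX1 used as counterscreen for MrgX1 allosteric activators; fluorescence change taken during the second addition on a kinetic imager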
HEK293 Ca cntr2: MrgX1 activator counter-screen hit in parental HEK293 cells; shares compounds with MrgX1 antag; Fluo-4 calcium fluorescence (FDSS); hits give high values; fluorescence ratio F(max-min)/F0 at 10 µM; 8.7% of 4,000 active;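 active means calcium fluorescence ratio at least three times the spread of buffer wells, meaning a non-specific response in parental cells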
Of the large screens only hits and unclear results are named; the others gave an inactive call (follow-up assays come after a bar, where shown). In the library only some 3.5% were active in any assay of this set; here they are far more common.

O=C(CCN1C(=O)C2C3C=CC(C4CC34)C2C1=O)Nc1ccc(Cl)cc1O (configuration not stated)	none
CCn1c(=O)n(CCc2ccccc2)c(=O)c2c3c(sc21)CCCC3	none
COc1ccc(NC(=O)CCNS(=O)(=O)c2cc(Br)cnc2N)cc1OC	none
COc1ccc(-c2cc(C(=O)N(C)CCc3ccc(OC)c(OC)c3)c3ccccc3n2)cc1	none
COc1cccc(CN(C)C(=O)c2cc(COc3ccc4ncccc4c3)on2)c1	MrgX1 antag -6.6 | MrgX1 antag conf 69% | HEK293 Ca flux inactive | HEK293 Ca counter inactive | HEK293 Ca cntr2 inactive
CC(=O)c1cccc(Nc2nc(-c3sc(C)nc3C)cs2)c1	none
CC(C)CNC(=O)c1cccc(NC(=O)CSc2ccccc2)c1	none
COc1ccc2c(c1)CC/C2=N\NC(=O)c1ccccc1	MrgX1 antag -18 | MrgX1 antag conf inactive | HEK293 Ca flux inactive | HEK293 Ca counter inactive | HEK293 Ca cntr2 inactive
CCOC(=O)N1CCN(C(=S)NC(=O)c2cncc(Br)c2)CC1	none
CCOc1ccc(S(=O)(=O)N2CCCC(C(=O)NCCN3CCOCC3)C2)cc1Cl (configuration not stated)	none
COc1ccccc1NS(=O)(=O)c1cccc(C(=O)N/N=C/c2ccc(NC(C)=O)cc2)c1	none
Cn1ccnc1SCC(=O)Nc1ccc(Br)cc1C(F)(F)F	MrgX1 antag -5.9 | MrgX1 antag conf inactive | HEK293 Ca flux inactive | HEK293 Ca counter inactive | HEK293 Ca cntr2 inactive
O=C(NCCC1=CCCCC1)c1ccc(-n2cncn2)c([N+](=O)[O-])c1	none
CCOC(=O)C1=C(C)Nc2nc(SCC)nn2C1c1ccc(OC)cc1 (configuration not stated)	none
Cc1ccc(S(=O)(=O)N(C)C)cc1NC(=S)NC(=O)C12CC3CC(CC(C3)C1)C2	MrgX1 antag -6.6 | MrgX1 antag conf inactive | HEK293 Ca flux inactive | HEK293 Ca counter inactive | HEK293 Ca cntr2 inactive
Fc1ccc(-c2cn(-c3ccccc3)c3[n+]2CCS3)cc1	none
O=C(Nc1nc(-c2ccccc2)cs1)c1ccco1	none
c1ccc(CNc2nc3ccccc3n2CCN2CCOCC2)nc1	MrgX1 antag -4.66 | MrgX1 antag conf inactive | HEK293 Ca flux inactive | HEK293 Ca counter inactive | HEK293 Ca cntr2 inactive
COc1ccc(-c2nnc3n2N=C(C)CS3)cc1OC	none
CC(C)(C)NC(=O)COC(=O)/C=C/c1ccc(F)cc1	none
CCCCCOC(=O)Cc1c(O)c2ccccc2[nH]c1=O	MrgX1 antag -7.9 | MrgX1 antag conf inactive | HEK293 Ca flux inactive | HEK293 Ca counter inactive | HEK293 Ca cntr2 inactive
Nc1nonc1-n1nnc(C(=O)N/N=C/c2cccnc2)c1-c1ccccc1	none
CC(C)(C)CC(=O)Nc1cc2c3c(c1)CCC(=O)N3CCC2	MrgX1 antag -4.9 | MrgX1 antag conf inactive | HEK293 Ca flux inactive | HEK293 Ca counter inactive | HEK293 Ca cntr2 inactive
O=S(=O)(Nc1nc(-c2ccccc2)cs1)c1cccc(C(F)(F)F)c1	MrgX1 antag -7.4 | MrgX1 antag conf inactive | HEK293 Ca flux inactive | HEK293 Ca counter inactive | HEK293 Ca cntr2 inactive
Cc1nc(=O)c(-c2ccccc2)c(C)n1-c1ccc(C(=O)O)cc1	MrgX1 antag -4.9 | MrgX1 antag conf inactive | HEK293 Ca flux inactive | HEK293 Ca counter inactive | HEK293 Ca cntr2 inactive
CCc1cccc2cc3c(N)c(C(=O)Nc4ccc(S(=O)(=O)N5CCCC5)cc4)sc3nc12	MrgX1 antag -9.7 | MrgX1 antag conf inactive | HEK293 Ca flux 0.41 | HEK293 Ca counter inactive | HEK293 Ca cntr2 inactive
Cc1sc2ncnc(SCC(=O)Nc3nc(-c4ccc(F)c(F)c4)cs3)c2c1C	none
Cc1ccc(S(=O)(=O)N2CCOCC2)cc1C(=O)Nc1nc(-c2cccnc2)cs1	MrgX1 antag -13 | MrgX1 antag conf inactive | HEK293 Ca flux inactive | HEK293 Ca counter inactive | HEK293 Ca cntr2 inactive
O=C(c1cc(COc2ccc(F)cc2Cl)on1)N1CCCCC1c1cccnc1 (configuration not stated)	none
CC1(C(=O)NCCN2CCOCC2)C=CC2(CCCCC2)N1C(=O)c1ccccc1 (configuration not stated)	MrgX1 antag -6.8 | MrgX1 antag conf 83% | HEK293 Ca flux inactive | HEK293 Ca counter inactive | HEK293 Ca cntr2 inactive
CC(C)[C@H]1COCCS(=O)(=O)N1Cc1ccccc1	none
Cn1c(=O)cc(OCC(=O)NCc2cccs2)c2ccccc21	MrgX1 antag -7.1 | MrgX1 antag conf inactive | HEK293 Ca flux inactive | HEK293 Ca counter inactive | HEK293 Ca cntr2 inactive
COc1ccccc1NC(=O)C1=C(C)Nc2nc(-c3cccs3)nn2C1c1cccnc1 (configuration not stated)	MrgX1 antag -5.2 | MrgX1 antag conf inactive | HEK293 Ca flux inactive | HEK293 Ca counter inactive | HEK293 Ca cntr2 inactive
COc1ccc(-c2cc(C)no2)cc1S(=O)(=O)NCC(C)c1ccccc1 (configuration not stated)	MrgX1 antag -6.7 | MrgX1 antag conf inactive | HEK293 Ca flux inactive | HEK293 Ca counter inactive | HEK293 Ca cntr2 inactive
Cc1nn(C(=O)N(C)C)c(C)c1CN1C(=O)c2ccccc2C1=O	none
O=C(O)c1ccc(NC(=S)NC(=O)c2ccc(-c3ccccc3)cc2)cc1	MrgX1 antag -5.2 | MrgX1 antag conf 82% | HEK293 Ca flux inactive | HEK293 Ca counter inactive | HEK293 Ca cntr2 inactive
COC(=O)C(Cc1ccccc1)NC(=O)c1cc(=O)[nH]c2ccccc12 (configuration not stated)	MrgX1 antag -4.7 | MrgX1 antag conf inactive | HEK293 Ca flux inactive | HEK293 Ca counter inactive | HEK293 Ca cntr2 inactive
NC(=O)c1nsc(C(=O)N(c2cccc(F)c2)C(C(=O)NC2CCCC2)c2ccc(O)cc2)c1N (configuration not stated)	none
O=C(Nc1ccc(C(=O)N2CCCCC2)cc1)c1ccccc1Br	MrgX1 antag -5.6 | MrgX1 antag conf inactive | HEK293 Ca flux inactive | HEK293 Ca counter inactive | HEK293 Ca cntr2 inactive
CC1CCN(C(=O)c2[nH]cnc2C(=O)N[C@@H](Cc2ccccc2)C(=O)OC(C)(C)C)CC1	MrgX1 antag -7 | MrgX1 antag conf inactive | HEK293 Ca flux inactive | HEK293 Ca counter inactive | HEK293 Ca cntr2 inactive
Cc1ccc(OCCCC(=O)NC(C)c2ccccc2)cc1 (configuration not stated)	none
CC(OC(=O)c1cc(Br)ccc1O)C(=O)Nc1ccc(S(=O)(=O)N2CCCC2)cc1 (configuration not stated)	none
